From paper PMC9902323 (Clinical Drug Investigation, 2023)

What was measured:
Pharmacokinetics = format: in vivo, human; details: single s.c. dose 5.6 U/kg; p < 0.001
[1] = test system: individuals with type 2 diabetes; test: Safety assessments; format: in vivo, human; details: all injection regions; N (%) of 25
How it was run: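 Over three treatment periods, 25 participants with type 2 diabetes each received one 5.6 U/kg s.c. dose per region (thigh, abdomen, upper arm), stayed in-house to 60 h, and underwent a 36–60 h glucose clamp at 7.5 mmol/L. Monitoring covered adverse events, labs, vital signs and examination. Hypoglycaemia levels: 1, plasma glucose <3.9 and ≥3.0 mmol/L; 2, <3.0 mmol/L; 3, severe cognitive impairment needing assistance.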

albumin = details: after s.c. administration and absorption into the circulation; cited from earlier work

## insulin icodec
Pharmacokinetics
  Cmax after single dose higher for upper arm versus thigh: 24%
[1]
  Participants reporting adverse events: 12 (48%) participants
albumin
  Binding to albumin: binds strongly to albumin
